# Assay results as given in article PMC13487472 (Blood, 2026).
# Tested on: ALL-SIL
# Assay: CTG assay in ALL-SIL
# Type: cell-based
# Settings: ABL-fusion-positive cell line, 72 hrs
# Method in brief: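 After 72 h, an equal volume of CellTiter-Glo was added and luminescence read as an ATP-based proxy for cell number. Signals were normalised to DMSO controls; triplicates; LC50 fitted with a 4-parameter dose-response model.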
smiles,measurement,value
Cc1nc(Nc2ncc(C(=O)Nc3c(C)cccc3Cl)s2)cc(N2CCN(CCO)CC2)n1 [dasatinib],Cytotoxicity in ALL-SIL,highly sensitive
